Assay results reported in ChEMBL document CHEMBL1142458, “Computational structure-activity relationship analysis of non-peptide inducers of macrophage tumor necrosis factor-alpha production” (Bioorg Med Chem, 2008).
Active and inactive are the calls of the source. No rule for the calls is given here.

Key:
J774.A1 [1] = assay: Stimulation of TNFalpha production in mouse J774.A1 cells at 50 uM after 24 hrs by ELISA relative to untreated control; format: functional
Method in brief: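 Murine J774.A1 macrophages grown in DMEM with 10% heat-inactivated FBS and 10 mM HEPES at 37°C under 5% CO2, detached by scraping. Plated at 2×10^5 cells/well in medium with 3% FBS and exposed 24 hr to compound, DMSO vehicle or LPS. Supernatant TNF-α measured by murine ELISA against a standard curve. Reported as fold-increase over DMSO control.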

J774.A1 [2] = assay: Cytotoxicity against mouse J774.A1 cells assessed as effect on cell viability at <=50 uM after 24 hrs; format: cell-based; conditions: j774.a1, 24 h

O=C(N/N=C/c1ccc(-c2ccc(Cl)cc2)o1)c1cncc(Br)c1
fold change (FC) (J774.A1 [1]): 25 | Activity (J774.A1 [2]): Non-toxic

O=C(N/N=C/c1ccc(-c2cccc(Cl)c2Cl)o1)c1ccccc1
fold change (FC) (J774.A1 [1]): 8

COc1ccc(/C=N/NC(=O)c2ccc3c(c2)OCO3)c(OC)c1
Activity (J774.A1 [1]): inactive

O=C(N/N=C/c1cc(/N=N\c2cccc(C(F)(F)F)c2)ccc1O)c1ccc2c(c1)OCO2
Activity (J774.A1 [1]): inactive

C/C(=N\NC(=O)c1ccc2c(c1)OCO2)c1cccc([N+](=O)[O-])c1
Activity (J774.A1 [1]): inactive

O=C(N/N=C/c1ccco1)c1ccc(Cl)cc1Cl
Activity (J774.A1 [1]): inactive

COc1cc(/C=N\NC(=O)c2cccc(C)c2O)ccc1OCc1ccccc1
Activity (J774.A1 [1]): inactive

Cc1ccc(-c2ccc(/C=N/NC(=O)c3ccncc3)o2)cc1Cl
fold change (FC) (J774.A1 [1]): 50 | Activity (J774.A1 [2]): Non-toxic

Cc1ccc(C(=O)N/N=C/c2ccc(-c3cccc(Cl)c3Cl)o2)cn1
Activity (J774.A1 [1]): inactive | Activity (J774.A1 [2]): Non-toxic

Cc1ccc(C(=O)N/N=C/c2ccc(-c3ccc(Cl)c(Cl)c3)o2)cn1
Activity (J774.A1 [1]): inactive | Activity (J774.A1 [2]): Non-toxic

O=C(N/N=C/c1ccc(Br)o1)c1ccccc1
Activity (J774.A1 [1]): inactive

O=C(N/N=C/c1ccc(-c2cccc(Br)c2)o1)c1cccnc1
fold change (FC) (J774.A1 [1]): 50

O=C(N/N=C/c1cc(Br)cc(I)c1O)c1ccc2c(c1)OCCO2
Activity (J774.A1 [1]): inactive

O=C(N/N=C/c1ccc(-c2ccc(Br)cc2)o1)c1cccnc1
Activity (J774.A1 [1]): inactive | Activity (J774.A1 [2]): Non-toxic

O=C(N/N=C/c1ccc(-c2cc(Cl)c(Cl)cc2Cl)o1)c1cccnc1
Activity (J774.A1 [1]): inactive | Activity (J774.A1 [2]): Non-toxic

CCOc1cc(/C=N\NC(=O)c2ccc3c(c2)OCO3)ccc1OC(=O)c1ccc(Br)cc1
fold change (FC) (J774.A1 [1]): <5

COc1ccc(C(=O)N/N=C/c2ccc(-c3ccc(Cl)c(C(=O)O)c3)o2)cc1
Activity (J774.A1 [1]): inactive

O=C(N/N=C1\C(=O)N(Cc2cccc3ccccc23)c2ccccc21)c1ccc2c(c1)OCO2
Activity (J774.A1 [1]): inactive

CN(C)c1ccc(/C=N\NC(=O)c2cccc(F)c2)cc1
Activity (J774.A1 [1]): inactive

Cc1ccc(C(=O)N/N=C/c2ccc(-c3cccc(Br)c3)o2)cn1
Activity (J774.A1 [1]): inactive | Activity (J774.A1 [2]): Non-toxic

Cc1ccc(C(=O)N/N=C/c2ccc(-c3ccc(C)c(Cl)c3)o2)cn1
fold change (FC) (J774.A1 [1]): 21 | Activity (J774.A1 [2]): Non-toxic

O=C(N/N=C/c1ccc(-c2ccc([N+](=O)[O-])cc2Cl)o1)c1ccc2c(c1)OCO2
fold change (FC) (J774.A1 [1]): 35

CN(C)c1ccc(/C=N/NC(=O)c2ccc3c(c2)OCO3)cc1
Activity (J774.A1 [1]): inactive

Cc1ccc(C(=O)N/N=C/c2ccc(-c3ccc(Cl)cc3Cl)o2)cn1
Activity (J774.A1 [1]): inactive | Activity (J774.A1 [2]): Non-toxic

O=C(/C=C\c1ccco1)Oc1ccc(/C=N\NC(=O)c2ccc3c(c2)OCO3)cc1
Activity (J774.A1 [1]): inactive

O=C(/C=C/c1ccco1)Oc1cccc(/C=N/NC(=O)c2ccc3c(c2)OCO3)c1
Activity (J774.A1 [1]): inactive

COc1ccc(Cl)cc1/C=N/NC(=O)c1ccc2c(c1)OCCO2
Activity (J774.A1 [1]): inactive

COc1cc(/C=N\NC(=O)c2ccc3c(c2)OCO3)ccc1OC(=O)c1ccco1
Activity (J774.A1 [1]): inactive

O=C(N/N=C/c1ccc(-c2cccc(C(F)(F)F)c2)o1)c1cc(I)ccc1Cl
fold change (FC) (J774.A1 [1]): <5

Cc1ccc(C(=O)N/N=C/c2ccc(-c3cccc(Cl)c3)o2)cn1
Activity (J774.A1 [1]): inactive | Activity (J774.A1 [2]): Non-toxic

CCOc1ncccc1C(=O)N/N=C/c1ccc([N+](=O)[O-])o1
Activity (J774.A1 [1]): inactive

Cc1ccc(C(=O)N/N=C/c2ccc(-c3ccc(Cl)cc3)o2)cn1
Activity (J774.A1 [1]): inactive | Activity (J774.A1 [2]): Non-toxic

O=C(N/N=C/c1ccc([N+](=O)[O-])o1)c1cc([N+](=O)[O-])cc([N+](=O)[O-])c1O
Activity (J774.A1 [1]): inactive

CCN1C(=O)/C(=N\NC(=O)c2ccc3c(c2)OCO3)c2ccccc21
Activity (J774.A1 [1]): inactive

O=C(N/N=C/c1cc(Br)c(Br)o1)c1ccc2c(c1)OCO2
fold change (FC) (J774.A1 [1]): <5

O=C(N/N=C/c1ccc(-c2cccc(Cl)c2Cl)o1)c1cccnc1
Activity (J774.A1 [1]): inactive | Activity (J774.A1 [2]): Non-toxic

CN(C)c1ccc(/C=N\NC(=O)c2ccc([N+](=O)[O-])cc2)cc1
fold change (FC) (J774.A1 [1]): 25

O=C(N/N=C/c1cc(/N=N\c2cccc3ccccc23)ccc1O)c1ccc2c(c1)OCO2
Activity (J774.A1 [1]): inactive

O=C(N/N=C/c1c(O)ccc2ccccc12)c1ccc2c(c1)OCO2
Activity (J774.A1 [1]): inactive

Cc1cc(C)n(Cc2ccc(C(=O)N/N=C/c3ccco3)cc2)n1
Activity (J774.A1 [1]): inactive

CCc1ccc(C(=O)N/N=C/c2ccc(-c3ccc(C)c(Cl)c3)o2)nc1
Activity (J774.A1 [1]): inactive | Activity (J774.A1 [2]): Non-toxic

O=C(N/N=C/c1ccc(-c2ccc(Cl)cc2)o1)c1ccncc1
Activity (J774.A1 [1]): inactive | Activity (J774.A1 [2]): Non-toxic

O=C(N/N=C/c1ccc(-c2cccc(C(F)(F)F)c2)o1)c1ccc(F)cc1
fold change (FC) (J774.A1 [1]): 35

O=C(N/N=C/c1ccc(I)o1)c1ccccc1F
Activity (J774.A1 [1]): inactive

CC(C)(C)c1ccc(C(=O)N/N=C/c2ccc(-c3ccc([N+](=O)[O-])cc3)o2)cc1
Activity (J774.A1 [1]): inactive

O=C(O)COc1ccccc1/C=N/NC(=O)c1ccc2c(c1)OCO2
Activity (J774.A1 [1]): inactive

O=C(N/N=C/c1ccc(-c2ccc(Cl)cc2Cl)o1)c1cncc(Br)c1
Activity (J774.A1 [1]): inactive | Activity (J774.A1 [2]): Non-toxic

O=C(N/N=C/c1ccc(-c2ccc([N+](=O)[O-])cc2)o1)c1cccc(O)c1
Activity (J774.A1 [1]): inactive

O=C(N/N=C/c1ccc(-c2ccccc2Cl)o1)c1cccnc1
Activity (J774.A1 [1]): inactive | Activity (J774.A1 [2]): Non-toxic

O=C(N/N=C/c1ccco1)c1cccnc1
Activity (J774.A1 [1]): inactive

CC(C)N1C(=O)/C(=N\NC(=O)c2ccc3c(c2)OCO3)c2ccccc21
Activity (J774.A1 [1]): inactive

O=C(N/N=C/c1ccc(-c2ccc(Cl)c(Cl)c2)o1)c1ccccc1O
Activity (J774.A1 [1]): inactive

O=C(N/N=C/c1ccco1)c1ccccc1
Activity (J774.A1 [1]): inactive

O=C(N/N=C/c1ccc(-c2ccccc2Cl)o1)c1ccc(Cl)cc1Cl
fold change (FC) (J774.A1 [1]): <5

Cc1ccc(C(=O)N/N=C/c2ccc(-c3cccc(C(F)(F)F)c3)o2)cn1
fold change (FC) (J774.A1 [1]): <5

COc1ccc(C(=O)N/N=C\c2ccc(N(C)C)cc2)cc1
Activity (J774.A1 [1]): inactive

O=C(N/N=C/c1cc(Br)c(Br)o1)c1ccc2c(c1)OCCO2
Activity (J774.A1 [1]): inactive

Cc1ccc(C(=O)N/N=C/c2ccc(C)o2)cc1
Activity (J774.A1 [1]): inactive

O=C(N/N=C/c1ccc(-c2ccc(Cl)c(Cl)c2)o1)c1ccncc1
Activity (J774.A1 [1]): inactive | Activity (J774.A1 [2]): Non-toxic

O=C(N/N=C/c1ccc(-c2cccc(Cl)c2)o1)c1ccc([N+](=O)[O-])cc1
Activity (J774.A1 [1]): inactive

O=C(N/N=C/c1ccc(-c2ccc(Cl)cc2)o1)c1cccnc1
fold change (FC) (J774.A1 [1]): 15 | Activity (J774.A1 [2]): Non-toxic

O=C(N/N=C/c1cc(Br)cc(Br)c1OC(=O)c1ccccc1)c1ccc2c(c1)OCO2
fold change (FC) (J774.A1 [1]): <5

O=C(N/N=C/c1ccc(-c2cccc(C(F)(F)F)c2)o1)c1ccc(Br)cc1
Activity (J774.A1 [1]): inactive

Cc1ccc(C(=O)N/N=C/c2ccc(-c3cc(Cl)c(Cl)cc3Cl)o2)cn1
fold change (FC) (J774.A1 [1]): <5

Cc1ccc(C(=O)N/N=C/c2ccc(-c3cc(Cl)ccc3Cl)o2)cn1
Activity (J774.A1 [1]): inactive | Activity (J774.A1 [2]): Non-toxic

O=C(N/N=C/c1ccc(-c2cc(Cl)ccc2Cl)o1)c1ccc([N+](=O)[O-])cc1
fold change (FC) (J774.A1 [1]): <5

CN(C)c1ccc(/C=N\NC(=O)c2ccccc2O)cc1
Activity (J774.A1 [1]): inactive

O=C(N/N=C/c1ccc(-c2ccc(Cl)c(Cl)c2)o1)c1ccc2c(c1)OCO2
fold change (FC) (J774.A1 [1]): <5

COc1ccc(-c2ccc(/C=N/NC(=O)c3ccc([N+](=O)[O-])cc3)o2)cc1Cl
Activity (J774.A1 [1]): inactive

O=C(N/N=C/c1ccc(-c2ccc(Cl)cc2Cl)o1)c1ccccc1[N+](=O)[O-]
Activity (J774.A1 [1]): inactive

O=C(N/N=C/c1ccc(-c2ccc(O)c(C(=O)O)c2)o1)c1cccnc1
Activity (J774.A1 [1]): inactive

O=C(N/N=C/c1ccc(-c2cccc(Br)c2)o1)c1ccccn1
Activity (J774.A1 [1]): inactive | Activity (J774.A1 [2]): Non-toxic

O=C(N/N=C/c1ccc(-c2ccc(Cl)c([N+](=O)[O-])c2)o1)c1ccc2c(c1)OCO2
Activity (J774.A1 [1]): inactive

COc1ccccc1OCc1ccc(C(=O)N/N=C/c2ccco2)cc1
Activity (J774.A1 [1]): inactive

COc1ccc(Br)cc1C(=O)N/N=C/c1ccc(C)o1
Activity (J774.A1 [1]): inactive

O=C(N/N=C/c1ccco1)c1ccc(Br)cc1O
Activity (J774.A1 [1]): inactive

Cc1ccc(-c2ccc(/C=N/NC(=O)c3cccnc3)o2)cc1Cl
fold change (FC) (J774.A1 [1]): 60 | Activity (J774.A1 [2]): Non-toxic

O=C(N/N=C/c1ccco1)c1cccc(F)c1
Activity (J774.A1 [1]): inactive

COc1cc(/C=N\NC(=O)c2ccc3c(c2)OCO3)ccc1OCc1ccccc1
fold change (FC) (J774.A1 [1]): 7

COc1cc(Br)ccc1C(=O)N/N=C/c1ccco1
Activity (J774.A1 [1]): inactive

O=C(N/N=C/c1ccc([N+](=O)[O-])o1)c1ccc(O)cc1O
Activity (J774.A1 [1]): inactive

COc1ccc(/C(C)=N/NC(=O)c2ccc3c(c2)OCCO3)cc1[N+](=O)[O-]
Activity (J774.A1 [1]): inactive

O=C(N/N=C/c1ccc(-c2cccc(C(F)(F)F)c2)o1)c1ccc([N+](=O)[O-])cc1
fold change (FC) (J774.A1 [1]): <5

O=C(N/N=C/c1ccc(-c2cccc(Cl)c2)o1)c1cccnc1
fold change (FC) (J774.A1 [1]): 17 | Activity (J774.A1 [2]): Non-toxic

Cc1ccc(-c2ccc(/C=N/NC(=O)c3cncc(Br)c3)o2)cc1Cl
fold change (FC) (J774.A1 [1]): 10 | Activity (J774.A1 [2]): Non-toxic
